According to the M2OR odorant receptor database:
Positions count from the first letter of the chain named.

Tests used:
Settings in all cases: stereoisomer not certain
[1] = test system: T1, O5AP2 A105T
T1 sequence (whole entry): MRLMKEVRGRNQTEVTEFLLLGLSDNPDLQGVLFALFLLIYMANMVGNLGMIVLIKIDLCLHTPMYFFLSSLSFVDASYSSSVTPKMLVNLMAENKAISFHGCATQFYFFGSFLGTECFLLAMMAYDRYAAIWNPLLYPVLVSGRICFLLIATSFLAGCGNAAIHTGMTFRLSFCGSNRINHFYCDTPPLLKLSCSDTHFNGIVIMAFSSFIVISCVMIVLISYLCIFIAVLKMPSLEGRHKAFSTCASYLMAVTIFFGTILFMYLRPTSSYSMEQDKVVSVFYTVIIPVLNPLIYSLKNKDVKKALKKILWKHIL
Outline: (§1)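 Assay methods differ from source to source, frequently being transient luciferase assays in mammalian cell lines. For each receptor–molecule pair, the label responsive (active) applies when the original authors judged the measured signal statistically different from baseline, and non-responsive (inactive) applies otherwise.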

[2] = test system: T2, O5AU1
T2 sequence (whole entry): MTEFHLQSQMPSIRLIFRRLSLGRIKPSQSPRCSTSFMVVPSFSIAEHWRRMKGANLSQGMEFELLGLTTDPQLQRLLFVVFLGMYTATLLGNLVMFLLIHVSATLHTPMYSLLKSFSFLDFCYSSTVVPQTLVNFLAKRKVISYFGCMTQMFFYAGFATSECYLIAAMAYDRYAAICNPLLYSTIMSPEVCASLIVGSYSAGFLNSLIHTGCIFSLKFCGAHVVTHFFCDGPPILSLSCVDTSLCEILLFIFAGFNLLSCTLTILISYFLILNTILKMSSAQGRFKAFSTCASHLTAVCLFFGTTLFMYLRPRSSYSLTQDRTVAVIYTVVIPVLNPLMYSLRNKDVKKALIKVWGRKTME
Outline: as §1

[3] = test system: T3, O5H14
T3 sequence (whole entry): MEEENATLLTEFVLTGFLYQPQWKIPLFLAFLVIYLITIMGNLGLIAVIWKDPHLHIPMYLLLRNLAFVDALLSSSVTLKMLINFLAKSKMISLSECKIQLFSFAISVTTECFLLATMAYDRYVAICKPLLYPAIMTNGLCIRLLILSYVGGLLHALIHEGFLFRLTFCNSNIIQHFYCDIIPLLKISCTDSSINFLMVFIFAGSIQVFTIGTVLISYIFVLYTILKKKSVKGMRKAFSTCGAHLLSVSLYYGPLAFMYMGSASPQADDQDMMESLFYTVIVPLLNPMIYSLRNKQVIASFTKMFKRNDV
Outline: as §1

[4] = test system: T4, O5H15 V108I S148T T167S
T4 sequence (whole entry): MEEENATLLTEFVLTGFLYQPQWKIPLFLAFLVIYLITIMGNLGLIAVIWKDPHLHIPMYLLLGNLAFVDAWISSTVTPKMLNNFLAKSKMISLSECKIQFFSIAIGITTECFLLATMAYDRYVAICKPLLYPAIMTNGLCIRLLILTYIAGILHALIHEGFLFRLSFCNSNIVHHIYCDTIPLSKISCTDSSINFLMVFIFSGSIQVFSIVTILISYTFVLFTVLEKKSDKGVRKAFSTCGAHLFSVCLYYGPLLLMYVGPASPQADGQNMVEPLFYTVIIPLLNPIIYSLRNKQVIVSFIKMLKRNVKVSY
Outline: as §1

[5] = test system: T5, O6C65 T222A
T5 sequence (whole entry): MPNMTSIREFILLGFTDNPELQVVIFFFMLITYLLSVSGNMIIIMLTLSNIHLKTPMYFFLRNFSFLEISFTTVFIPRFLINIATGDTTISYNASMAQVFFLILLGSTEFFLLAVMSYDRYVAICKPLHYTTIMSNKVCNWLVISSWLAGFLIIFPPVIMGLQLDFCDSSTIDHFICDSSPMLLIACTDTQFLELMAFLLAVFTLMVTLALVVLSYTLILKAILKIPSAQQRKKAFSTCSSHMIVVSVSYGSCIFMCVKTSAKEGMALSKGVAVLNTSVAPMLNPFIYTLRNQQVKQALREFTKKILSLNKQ
Outline: as §1

[6] = test system: T6, O6C70 L181P
T6 sequence (whole entry): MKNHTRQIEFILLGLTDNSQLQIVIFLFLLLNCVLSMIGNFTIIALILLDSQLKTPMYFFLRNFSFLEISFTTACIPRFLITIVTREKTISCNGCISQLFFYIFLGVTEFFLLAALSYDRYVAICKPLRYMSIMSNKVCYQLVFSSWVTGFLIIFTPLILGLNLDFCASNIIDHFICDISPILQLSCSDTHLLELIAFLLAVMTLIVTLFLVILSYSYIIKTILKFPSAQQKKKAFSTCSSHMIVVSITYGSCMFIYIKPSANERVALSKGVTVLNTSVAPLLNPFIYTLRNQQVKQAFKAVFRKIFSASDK
Outline: as §1

[7] = test system: T7, O7E24 S193F P242S
T7 sequence (whole entry): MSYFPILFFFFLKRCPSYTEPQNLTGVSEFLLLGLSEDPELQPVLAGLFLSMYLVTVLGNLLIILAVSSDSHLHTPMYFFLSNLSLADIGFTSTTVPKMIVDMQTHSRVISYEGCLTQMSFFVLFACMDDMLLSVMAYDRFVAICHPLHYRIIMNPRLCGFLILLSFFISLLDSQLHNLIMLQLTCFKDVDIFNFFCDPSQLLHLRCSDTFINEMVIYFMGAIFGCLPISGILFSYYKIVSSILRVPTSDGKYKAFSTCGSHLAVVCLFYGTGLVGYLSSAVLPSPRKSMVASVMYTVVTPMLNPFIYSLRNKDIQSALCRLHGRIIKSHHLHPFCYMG
Outline: as §1

[8] = test system: T8, O7E24
T8 sequence (whole entry): T7 sequence (whole entry) with F193S
Outline: as §1

[9] = biological target: T9, OR10A2 (Homo sapiens) (UniProt Q9H208)
T9 sequence (whole entry): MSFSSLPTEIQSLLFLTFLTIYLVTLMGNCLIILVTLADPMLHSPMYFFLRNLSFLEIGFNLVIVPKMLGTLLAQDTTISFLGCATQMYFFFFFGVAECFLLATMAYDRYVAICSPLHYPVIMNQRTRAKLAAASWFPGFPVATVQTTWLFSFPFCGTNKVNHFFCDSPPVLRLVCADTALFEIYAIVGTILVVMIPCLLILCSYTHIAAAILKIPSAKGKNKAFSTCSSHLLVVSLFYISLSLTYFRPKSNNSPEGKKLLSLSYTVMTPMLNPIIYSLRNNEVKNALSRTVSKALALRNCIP
Outline: as §1

[10] = biological target: T10, OR10A3 (Homo sapiens) (UniProt P58181)
T10 sequence (whole entry): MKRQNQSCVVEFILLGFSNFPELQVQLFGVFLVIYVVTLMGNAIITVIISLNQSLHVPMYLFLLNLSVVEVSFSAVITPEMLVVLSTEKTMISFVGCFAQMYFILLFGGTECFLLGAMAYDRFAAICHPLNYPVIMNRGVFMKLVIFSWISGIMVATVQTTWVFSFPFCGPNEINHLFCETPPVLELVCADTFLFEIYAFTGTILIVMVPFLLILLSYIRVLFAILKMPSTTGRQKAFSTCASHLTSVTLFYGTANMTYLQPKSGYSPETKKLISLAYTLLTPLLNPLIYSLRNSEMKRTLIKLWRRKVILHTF
Outline: as §1

[11] = biological target: T11, OR10A4 (Homo sapiens) (UniProt Q9H209)
T11 sequence (whole entry): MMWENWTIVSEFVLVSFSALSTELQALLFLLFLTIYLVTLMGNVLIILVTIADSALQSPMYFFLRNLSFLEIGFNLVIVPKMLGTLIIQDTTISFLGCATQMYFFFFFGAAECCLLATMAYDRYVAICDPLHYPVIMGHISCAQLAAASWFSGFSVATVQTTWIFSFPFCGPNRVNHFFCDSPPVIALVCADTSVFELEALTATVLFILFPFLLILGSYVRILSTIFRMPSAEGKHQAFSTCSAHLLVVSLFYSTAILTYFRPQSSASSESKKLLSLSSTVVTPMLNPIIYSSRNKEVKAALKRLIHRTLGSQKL
Outline: as §1

[12] = biological target: T12, OR10A5 (Homo sapiens) (UniProt Q9H207)
T12 sequence (whole entry): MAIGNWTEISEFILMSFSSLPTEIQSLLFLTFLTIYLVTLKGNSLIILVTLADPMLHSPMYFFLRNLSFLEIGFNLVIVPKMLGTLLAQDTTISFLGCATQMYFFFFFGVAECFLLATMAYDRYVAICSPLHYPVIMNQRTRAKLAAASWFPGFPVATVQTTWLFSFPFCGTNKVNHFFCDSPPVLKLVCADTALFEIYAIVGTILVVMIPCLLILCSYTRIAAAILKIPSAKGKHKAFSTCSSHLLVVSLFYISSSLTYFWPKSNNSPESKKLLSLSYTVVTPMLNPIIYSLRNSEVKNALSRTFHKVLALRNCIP
Outline: as §1

[13] = biological target: T13, OR10A6 (Homo sapiens) (UniProt Q8NH74)
T13 sequence (whole entry): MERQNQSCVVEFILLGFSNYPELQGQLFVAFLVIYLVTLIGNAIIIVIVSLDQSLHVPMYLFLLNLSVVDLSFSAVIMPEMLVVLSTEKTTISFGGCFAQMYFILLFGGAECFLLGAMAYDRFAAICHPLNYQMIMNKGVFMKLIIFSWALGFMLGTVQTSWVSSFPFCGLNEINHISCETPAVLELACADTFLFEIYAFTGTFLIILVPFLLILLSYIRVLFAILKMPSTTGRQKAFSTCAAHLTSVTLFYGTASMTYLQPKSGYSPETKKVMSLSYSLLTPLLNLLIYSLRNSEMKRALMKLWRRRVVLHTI
Outline: as §1

[14] = biological target: T14, OR10A7 (Homo sapiens) (UniProt Q8NGE5)
T14 sequence (whole entry): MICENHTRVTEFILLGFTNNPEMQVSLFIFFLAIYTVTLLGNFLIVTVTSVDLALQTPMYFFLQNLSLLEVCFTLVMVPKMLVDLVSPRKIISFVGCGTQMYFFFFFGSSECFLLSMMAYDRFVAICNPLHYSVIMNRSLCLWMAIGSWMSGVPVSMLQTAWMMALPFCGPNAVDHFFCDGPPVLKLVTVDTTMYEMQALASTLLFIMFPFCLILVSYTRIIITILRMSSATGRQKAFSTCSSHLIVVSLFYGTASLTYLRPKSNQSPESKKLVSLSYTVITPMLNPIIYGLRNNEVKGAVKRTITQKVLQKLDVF
Outline: as §1

[15] = biological target: T15, OR10AD1 (Homo sapiens) (UniProt Q8NGE0)
T15 sequence (whole entry): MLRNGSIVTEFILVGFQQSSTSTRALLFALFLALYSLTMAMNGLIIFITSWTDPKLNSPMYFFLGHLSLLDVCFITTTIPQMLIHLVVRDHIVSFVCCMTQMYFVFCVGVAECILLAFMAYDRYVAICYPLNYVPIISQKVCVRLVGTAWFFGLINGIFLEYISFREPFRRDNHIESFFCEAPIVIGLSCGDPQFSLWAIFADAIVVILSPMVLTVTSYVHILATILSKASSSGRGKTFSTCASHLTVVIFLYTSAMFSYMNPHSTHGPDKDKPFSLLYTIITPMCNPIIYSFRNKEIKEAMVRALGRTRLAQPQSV
Outline: as §1

[16] = biological target: T16, OR10AG1 (Homo sapiens) (UniProt Q8NH19)
T16 sequence (whole entry): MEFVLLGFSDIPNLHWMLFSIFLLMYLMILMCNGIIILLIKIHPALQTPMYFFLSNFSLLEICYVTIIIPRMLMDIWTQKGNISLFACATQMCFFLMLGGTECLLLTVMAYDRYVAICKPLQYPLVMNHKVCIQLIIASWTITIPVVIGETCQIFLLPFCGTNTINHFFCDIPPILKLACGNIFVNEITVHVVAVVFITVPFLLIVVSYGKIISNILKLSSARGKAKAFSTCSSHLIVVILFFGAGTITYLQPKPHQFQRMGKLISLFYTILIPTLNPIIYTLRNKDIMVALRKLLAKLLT
Outline: as §1

[17] = biological target: T17, OR10C1 (Homo sapiens) (UniProt Q96KK4)
T17 sequence (whole entry): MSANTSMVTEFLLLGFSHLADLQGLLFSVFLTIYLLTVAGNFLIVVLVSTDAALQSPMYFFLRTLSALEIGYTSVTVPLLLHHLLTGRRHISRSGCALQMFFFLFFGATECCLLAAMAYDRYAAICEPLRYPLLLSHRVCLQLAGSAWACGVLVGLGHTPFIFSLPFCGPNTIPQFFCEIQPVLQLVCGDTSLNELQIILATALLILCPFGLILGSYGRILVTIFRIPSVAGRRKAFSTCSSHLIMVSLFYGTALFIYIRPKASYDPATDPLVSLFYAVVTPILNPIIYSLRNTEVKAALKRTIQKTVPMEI
Outline: as §1

[18] = biological target: T18, OR10D3 (Homo sapiens) (UniProt Q8NH80)
T18 sequence (whole entry): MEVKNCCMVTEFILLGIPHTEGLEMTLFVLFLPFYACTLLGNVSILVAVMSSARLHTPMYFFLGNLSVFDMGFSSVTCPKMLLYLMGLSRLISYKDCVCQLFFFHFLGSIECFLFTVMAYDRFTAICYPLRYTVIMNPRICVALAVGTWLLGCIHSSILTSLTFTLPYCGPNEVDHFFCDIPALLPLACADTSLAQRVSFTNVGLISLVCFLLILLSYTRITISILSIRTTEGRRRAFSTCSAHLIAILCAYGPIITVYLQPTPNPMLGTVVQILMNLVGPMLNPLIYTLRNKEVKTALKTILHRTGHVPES
Outline: as §1

[19] = test system: T19, O5AN1
T19 sequence (whole entry): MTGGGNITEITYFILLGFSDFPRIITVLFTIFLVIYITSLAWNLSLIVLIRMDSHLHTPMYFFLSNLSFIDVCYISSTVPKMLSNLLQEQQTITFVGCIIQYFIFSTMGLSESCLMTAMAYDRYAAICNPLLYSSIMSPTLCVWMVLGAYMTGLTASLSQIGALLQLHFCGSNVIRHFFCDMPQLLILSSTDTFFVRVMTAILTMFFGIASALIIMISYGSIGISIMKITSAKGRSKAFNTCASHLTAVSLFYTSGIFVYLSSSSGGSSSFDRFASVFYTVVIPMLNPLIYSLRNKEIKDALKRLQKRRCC
Outline: as §1

Measured: odorant receptor agonist call

Cc1cnc(C)c(C)n1
inactive: [1] | [2] | [3] | [4] | [5] | [6] | [7] | [8] | [9] | [10] | [11] | [12] | [13] | [14] | [15] | [16] | [17] | [18]

O=C1CCCC=CCCCCCCCCCC1
active: [19]

CC1(C)CC(=O)CC(=O)C1
inactive: [14]
